In the library only some 1.9% were active in any assay of this set; here they are far more common.
Rtt109 Vps75 = blocks Candida albicans Rtt109/Vps75 acetyltransferase activity | purified Rtt109/Vps75, ThioGlo CoA-SH fluorescence, 4 h | 0.16% of 330,000 active | Q5AAJ8 | inhibition, % at 34.9 µM;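 active = inhibition of at least 50% in every replicate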
Target sequence (Q5AAJ8 whole entry, looked up): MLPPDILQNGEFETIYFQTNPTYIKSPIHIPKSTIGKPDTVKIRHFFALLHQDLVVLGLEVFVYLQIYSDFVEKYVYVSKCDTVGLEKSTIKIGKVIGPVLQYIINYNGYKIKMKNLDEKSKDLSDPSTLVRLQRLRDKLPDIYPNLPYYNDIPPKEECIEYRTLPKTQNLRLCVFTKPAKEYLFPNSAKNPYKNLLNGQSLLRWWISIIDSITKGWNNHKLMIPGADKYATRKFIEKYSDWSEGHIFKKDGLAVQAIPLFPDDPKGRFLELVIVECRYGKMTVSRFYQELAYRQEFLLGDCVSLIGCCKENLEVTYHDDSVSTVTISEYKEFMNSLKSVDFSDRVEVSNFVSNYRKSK
FGF22 binding = FGF22 (human) thermal shift binding. AID 651658. 1.5% of 340,000 active. recombinant FGF22 thermal shift, SYPRO orange fluorescence; percent of sucrose octasulfate shift, DMSO zero. Q9HCT0. activity (Tm shift, normalised), % at 9.99 µM;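 active = mean Tm shift, scaled 0 neutral to 100 positive control, at about 1.3% or above, every replicate too, limit read from the data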
Target sequence (Q9HCT0 whole entry, looked up): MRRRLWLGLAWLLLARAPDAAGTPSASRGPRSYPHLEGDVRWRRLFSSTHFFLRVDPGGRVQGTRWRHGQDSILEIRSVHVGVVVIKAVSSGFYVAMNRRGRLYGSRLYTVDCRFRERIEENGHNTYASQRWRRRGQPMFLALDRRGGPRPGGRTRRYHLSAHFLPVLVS
ASAP1 GAP inh = inhibitors of human ASAP1 ArfGAP activity; Q9ULH1; ASAP1-stimulated ARF1 GTP hydrolysis, GDP FP detection; inhibition, % at 16.5 µM; 0.19% of 360,000 active; in the data active = inhibition above about 25%;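 also: 0% = vehicle with enzyme and substrate and 100% = no enzyme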
ARFGAP1 inh = rat ARFGAP1 inhibition; Arfgap1-stimulated ARF1 GTP hydrolysis, GDP FP detection; inhibition, % at 16.5 µM; 0.26% of 360,000 active; AID 651572;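 active = inhibition above a per-plate limit, mean inhibition of low control wells plus 3 SD, cut at about 25% in these data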;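 also: 0% = DMSO wells with enzyme and 100% = wells lacking Arfgap1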
Target sequence (Q62848 1-136 limits assumed): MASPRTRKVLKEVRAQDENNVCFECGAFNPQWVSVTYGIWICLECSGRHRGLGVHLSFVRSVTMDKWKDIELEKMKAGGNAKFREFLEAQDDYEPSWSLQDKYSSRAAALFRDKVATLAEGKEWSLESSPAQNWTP
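System: truncated rat Arfgap1 GAP domain / Benchmarks: high control wells lacking Arfgap1, low control full reaction with DMSO / Times: compound-enzyme preincubation 20 min, reaction 120 min, detection 60 min, 25 °C / Repeats: one replicate per compound / Also added: human ARF1(Δ1-17)-GTP substrate / Measured by: Tracer-displacement fluorescence polarization with EDTA stop, 620/688 nm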
Efflux pump inh = inhibitors of Candida antifungal efflux pumps expressed in yeast | S. cerevisiae Candida pump triplex, Nile Red efflux | inhibition, % at 10 µM | 0.44% of 330,000 active;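 active = plate passing quality check with inhibition over a set limit, or well fluorescence over plate mean plus 4 SD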;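 also: Nile Red retained in pooled yeast measured as flow cytometry median fluorescence; 0% = buffer negative control and 100% = Enniatin B positive control; higher means more Nile Red kept so more efflux inhibition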
Yeast cmpd fluor = flagged as fluorescent in efflux inhibitor counter-screen. shares compounds with Efflux pump inh. S. cerevisiae AD/pABC3, compound fluorescence, flow cytometry. fluorescence ratio to DMSO, % at 10 µM. AID 588517. 4% of 1,700 active;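 active = fluorescence ratio to DMSO above its plate's cutoff, the plate mean ratio plus 5 SD, cut at about 210% in these data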;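 also: unstained yeast with no Nile Red so the signal is compound autofluorescence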
CaMdr1 efflux inh = inhibitors of Candida albicans Mdr1 efflux pump | shares compounds with Efflux pump inh | S. cerevisiae AD/CaMDR1, Nile Red efflux, flow cytometry | inhibition, % at 10 µM | 1% of 1,700 active | AID 588518; in the data active = inhibition above about 26%;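 also: 0% = DMSO vehicle and 100% = reference inhibitor; higher means more Nile Red retained so more efflux inhibition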
Cdr2 pump inh = Candida Cdr2 efflux pump inhibition; shares compounds with Efflux pump inh; S. cerevisiae AD/CaCDR2, Nile Red retention, flow cytometry; Nile Red retention ratio vs DMSO, % at 10 µM; 4% of 1,700 active; AID 588520; in the data active = Nile Red retention ratio vs DMSO above about 190%;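 also: higher ratio means more blocking of Cdr2 efflux of the dye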
CaCdr1 efflux inh = inhibitors of Candida albicans Cdr1 efflux pump | shares compounds with Efflux pump inh | S. cerevisiae AD/CaCDR1, Nile Red efflux, flow cytometry | inhibition, % at 10 µM | 1% of 1,700 active;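 active = inhibition above the screen-wide mean plus twice its standard deviation, cut at about 32% in these data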
* marks the source's active call; other numbers are inactive results.

`COc1ccc2nc(C)cc(N/N=C/c3ccccc3)c2c1` gave Rtt109 Vps75 inconclusive and Efflux pump inh 0.
For Nc1ccc2c3c(cccc13)C(=O)N(c1ccccc1)C2=O the results were Rtt109 Vps75 5, FGF22 binding 1, ASAP1 GAP inh 3 and ARFGAP1 inh 8.
Screening COc1ccc(-n2cc(-c3ccccc3)c3c(NN4CCOCC4)ncnc32)cc1 returned Rtt109 Vps75 17, ASAP1 GAP inh 11, ARFGAP1 inh 0, Efflux pump inh 2.5*, Yeast cmpd fluor 109, CaMdr1 efflux inh 0, Cdr2 pump inh 106 and CaCdr1 efflux inh 0.
For CCC(=O)c1ccc(OCc2ccc(C#N)cc2)cc1 the results were Rtt109 Vps75 2, FGF22 binding 0, ASAP1 GAP inh -19, ARFGAP1 inh -1 and Efflux pump inh 0.
Screening OC(COCc1ccc(Cl)cc1)CN1CCCCC1 (stereo unspecified) returned Rtt109 Vps75 5, FGF22 binding 0, ASAP1 GAP inh -6, ARFGAP1 inh 4, Efflux pump inh 1.1*, Yeast cmpd fluor 79, CaMdr1 efflux inh 0, Cdr2 pump inh 87 and CaCdr1 efflux inh 0.
`O=C(CN1C(=O)C2C3C=CC(C3)C2C1=O)Nc1ccc2nccnc2c1` (stereo unspecified) gave Rtt109 Vps75 -3, FGF22 binding 1, ASAP1 GAP inh 13, ARFGAP1 inh 12 and Efflux pump inh 0.
`COC(=O)C1C2CC3c4[nH]c5cc(OC)ccc5c4CCN3CC2CC(OC2CCCCO2)C1OC` (stereo unspecified) gave FGF22 binding 0, ASAP1 GAP inh 7 and ARFGAP1 inh 7.
For Cc1ccc(Nc2c(-c3ccc(N4CCOCC4)cc3)nc3ncccn23)cc1 the results were Rtt109 Vps75 8, FGF22 binding 0, ASAP1 GAP inh 5, ARFGAP1 inh -7, Efflux pump inh 0.9*, Yeast cmpd fluor 108, CaMdr1 efflux inh 0, Cdr2 pump inh 106 and CaCdr1 efflux inh 0.
For CCN1CCN(c2ccc(S(=O)(=O)N3CCCCC3)cc2N)CC1 the results were Rtt109 Vps75 6, FGF22 binding 0, ASAP1 GAP inh 11, ARFGAP1 inh 11 and Efflux pump inh 0.
`Oc1[nH]c2ccccc2c1/C=N/N1CCCCC1` gave Rtt109 Vps75 2, ASAP1 GAP inh 5, ARFGAP1 inh 6, Efflux pump inh 6.7*, Yeast cmpd fluor 102, CaMdr1 efflux inh 0, Cdr2 pump inh 98 and CaCdr1 efflux inh 0.
Screening CCNc1nc(NCc2ccccc2)nc(SCC(N)=O)n1 returned Rtt109 Vps75 10, FGF22 binding 0, ASAP1 GAP inh -7, ARFGAP1 inh -1 and Efflux pump inh 0.
COc1ccccc1NC(=O)C1CCN(S(=O)(=O)c2cccs2)CC1 was read as Rtt109 Vps75 2, FGF22 binding 0, ASAP1 GAP inh -6, ARFGAP1 inh 15, Efflux pump inh 172*, Yeast cmpd fluor 111, CaMdr1 efflux inh 1, Cdr2 pump inh 108 and CaCdr1 efflux inh 0.
COc1cccc(CN(CC(=O)NCC2CCCO2)C(=O)CCC(=O)Nc2cc(C)on2)c1 (stereo unspecified) was read as Rtt109 Vps75 -1, ASAP1 GAP inh -7, ARFGAP1 inh -16, Efflux pump inh 0, Yeast cmpd fluor 124, CaMdr1 efflux inh 0, Cdr2 pump inh 110 and CaCdr1 efflux inh 0.
For O=C(COC(=O)/C=C/c1cccc(C(F)(F)F)c1)Nc1ccc(Cl)cn1 the results were Rtt109 Vps75 1, FGF22 binding 0, ASAP1 GAP inh 6, ARFGAP1 inh 2, Efflux pump inh 0.6*, Yeast cmpd fluor 102, CaMdr1 efflux inh 0, Cdr2 pump inh 92 and CaCdr1 efflux inh 0.
Screening O=C(O)c1ccc([N+](=O)[O-])c2c1C(=O)c1ccccc1C2=O returned Rtt109 Vps75 0, FGF22 binding 0, ASAP1 GAP inh 3, ARFGAP1 inh 6 and Efflux pump inh 0.
For COc1cccc(-c2sc3ccc(OC)cc3c2-c2ccc(OCCN3CCCC3)cc2)c1 the results were Rtt109 Vps75 4, Efflux pump inh 73*, Yeast cmpd fluor 95, CaMdr1 efflux inh 0, Cdr2 pump inh active and CaCdr1 efflux inh 0.
Screening COc1ccccc1NC(=O)COC(=O)c1cc([N+](=O)[O-])ccc1N1CCCC1 returned Rtt109 Vps75 0, FGF22 binding 0, ASAP1 GAP inh 8, ARFGAP1 inh 2, Efflux pump inh 0.9*, Yeast cmpd fluor 100, CaMdr1 efflux inh 0, Cdr2 pump inh 97 and CaCdr1 efflux inh 0.
For COc1cccc(-c2sc3ccccc3c2-c2ccc(OCCN3CCCCC3)cc2)c1 the results were Rtt109 Vps75 7 and Efflux pump inh 0.
Screening COCCN(C(=O)CCC(=O)Nc1cc(C)on1)C(C(=O)NC(C)(C)C)c1ccc(OC)cc1 (stereo unspecified) returned Rtt109 Vps75 -2, FGF22 binding 0, ASAP1 GAP inh 0, ARFGAP1 inh -1, Efflux pump inh 0, Yeast cmpd fluor 99, CaMdr1 efflux inh 0, Cdr2 pump inh 108 and CaCdr1 efflux inh 0.
For COc1ccccc1NC(=O)c1ccc(C(=O)Nc2ccccc2OC)nc1 the results were Rtt109 Vps75 -7, FGF22 binding 0, ASAP1 GAP inh -8, ARFGAP1 inh -13 and Efflux pump inh 0.
COc1ccc(/C=C2\SC(=S)N(CCC(=O)NC3=NCCS3)C2=O)cc1OC was read as Rtt109 Vps75 -4, FGF22 binding 1, ASAP1 GAP inh -10, ARFGAP1 inh -6, Efflux pump inh 5.5*, Yeast cmpd fluor 109, CaMdr1 efflux inh 0, Cdr2 pump inh 110 and CaCdr1 efflux inh 0.
For CCn1c(/C=C/c2ccc(O)c(O)c2)nc2ccccc2c1=O the results were Rtt109 Vps75 -2, FGF22 binding -1, ASAP1 GAP inh -4, ARFGAP1 inh 10, Efflux pump inh 1.0*, Yeast cmpd fluor 144, CaMdr1 efflux inh 2, Cdr2 pump inh 105 and CaCdr1 efflux inh 2.
For O=S(=O)(c1cccc2ccccc12)N1CCCCC1 the results were Rtt109 Vps75 -1, FGF22 binding 0, ASAP1 GAP inh -12 and ARFGAP1 inh 10.
For COC(=O)C1=COC(C)C2CN3CCc4c([nH]c5cc(OC)c(OC)cc45)C3CC12 (stereo unspecified) the results were Rtt109 Vps75 -10, FGF22 binding 0, ASAP1 GAP inh -1, ARFGAP1 inh -13, Efflux pump inh 0.9*, Yeast cmpd fluor 107, CaMdr1 efflux inh 0, Cdr2 pump inh 119 and CaCdr1 efflux inh 0.
